ChEMBL document CHEMBL1144999, “Identification of a novel, selective GABA(A) alpha5 receptor inverse agonist which enhances cognition” (J Med Chem, 2003)
pKi: −log10 of the molar value.

Assays:
[1] = biological target: T1, Gamma-aminobutyric acid receptor subunit alpha-5 (Homo sapiens) (UniProt P31644); experiment: Binding selectivity for human gamma-aminobutyric-acid A receptor alpha-5 over GABA A alpha1,alpha2 and alpha-3 receptors
T1 sequence (whole entry): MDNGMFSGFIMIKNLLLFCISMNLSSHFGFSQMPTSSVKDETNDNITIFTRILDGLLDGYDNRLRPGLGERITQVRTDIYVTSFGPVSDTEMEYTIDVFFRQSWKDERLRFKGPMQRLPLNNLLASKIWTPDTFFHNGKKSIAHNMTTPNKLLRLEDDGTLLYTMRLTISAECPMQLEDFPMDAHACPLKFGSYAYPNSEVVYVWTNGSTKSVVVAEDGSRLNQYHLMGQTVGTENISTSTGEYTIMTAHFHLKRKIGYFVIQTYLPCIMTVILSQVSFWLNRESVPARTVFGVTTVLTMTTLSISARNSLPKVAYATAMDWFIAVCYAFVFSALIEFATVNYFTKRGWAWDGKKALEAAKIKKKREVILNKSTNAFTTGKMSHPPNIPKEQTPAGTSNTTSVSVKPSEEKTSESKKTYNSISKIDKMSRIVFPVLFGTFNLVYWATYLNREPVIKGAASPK

[2] = biological target: T2, GABA-A receptor; alpha-5/beta-3/gamma-2 (Homo sapiens, UniProt P18507+P28472+P31644); experiment: Binding affinity to human GABA A alpha-5-beta-3-gamma-2 receptor, using a [3H]-Ro- 15-1788 radioligand; format: protein-complex assay
T2 sequence (P18507 whole entry): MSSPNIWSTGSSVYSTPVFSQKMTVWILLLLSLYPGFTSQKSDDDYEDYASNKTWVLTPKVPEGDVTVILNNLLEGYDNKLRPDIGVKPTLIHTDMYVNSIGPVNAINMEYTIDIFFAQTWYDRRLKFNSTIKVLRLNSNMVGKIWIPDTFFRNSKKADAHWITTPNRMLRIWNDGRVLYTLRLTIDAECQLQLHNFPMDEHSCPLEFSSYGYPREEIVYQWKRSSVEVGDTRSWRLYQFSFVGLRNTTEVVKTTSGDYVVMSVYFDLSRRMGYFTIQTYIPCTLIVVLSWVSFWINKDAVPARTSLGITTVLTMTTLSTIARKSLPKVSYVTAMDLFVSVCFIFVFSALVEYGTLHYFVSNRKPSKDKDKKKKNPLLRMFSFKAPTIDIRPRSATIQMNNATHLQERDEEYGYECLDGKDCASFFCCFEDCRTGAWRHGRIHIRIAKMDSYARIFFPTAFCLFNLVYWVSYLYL
T2 sequence (P28472 whole entry): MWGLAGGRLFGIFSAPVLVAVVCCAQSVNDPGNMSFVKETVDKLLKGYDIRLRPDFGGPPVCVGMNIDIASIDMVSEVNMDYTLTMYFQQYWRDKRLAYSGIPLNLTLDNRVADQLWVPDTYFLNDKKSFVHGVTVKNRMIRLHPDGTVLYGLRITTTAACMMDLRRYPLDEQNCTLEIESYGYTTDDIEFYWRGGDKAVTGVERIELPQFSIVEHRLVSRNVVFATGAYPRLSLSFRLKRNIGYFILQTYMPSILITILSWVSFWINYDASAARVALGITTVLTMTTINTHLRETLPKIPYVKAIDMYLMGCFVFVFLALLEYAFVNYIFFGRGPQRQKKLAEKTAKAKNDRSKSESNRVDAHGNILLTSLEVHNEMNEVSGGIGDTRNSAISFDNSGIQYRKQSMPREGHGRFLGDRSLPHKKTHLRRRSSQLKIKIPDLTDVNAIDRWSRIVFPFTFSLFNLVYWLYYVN
T2 sequence (P31644 whole entry): T1 sequence (whole entry)
How it was run: (§1)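 Displacement of [3H]Ro 15-1788 binding from harvested L(tk-) cells stably expressing human recombinant GABA-A receptors with β3 and γ2 subunits plus α1, α2, α3 or α5. […] Ki given as geometric mean ± SEM of three independent determinations.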

[3] = biological target: T3, GABA-A receptor; alpha-3/beta-3/gamma-2 (Homo sapiens, UniProt P18507+P28472+P34903); experiment: Binding affinity to human gamma-amino butyric-acid A receptor alpha-3-beta-3-gamma-2, using a [3H]-Ro- 15-1788 radioligand; format: protein-complex assay; how it was run: as §1
T3 sequence (P18507 whole entry): T2 sequence (P18507 whole entry)
T3 sequence (P28472 whole entry): T2 sequence (P28472 whole entry)
T3 sequence (P34903 whole entry): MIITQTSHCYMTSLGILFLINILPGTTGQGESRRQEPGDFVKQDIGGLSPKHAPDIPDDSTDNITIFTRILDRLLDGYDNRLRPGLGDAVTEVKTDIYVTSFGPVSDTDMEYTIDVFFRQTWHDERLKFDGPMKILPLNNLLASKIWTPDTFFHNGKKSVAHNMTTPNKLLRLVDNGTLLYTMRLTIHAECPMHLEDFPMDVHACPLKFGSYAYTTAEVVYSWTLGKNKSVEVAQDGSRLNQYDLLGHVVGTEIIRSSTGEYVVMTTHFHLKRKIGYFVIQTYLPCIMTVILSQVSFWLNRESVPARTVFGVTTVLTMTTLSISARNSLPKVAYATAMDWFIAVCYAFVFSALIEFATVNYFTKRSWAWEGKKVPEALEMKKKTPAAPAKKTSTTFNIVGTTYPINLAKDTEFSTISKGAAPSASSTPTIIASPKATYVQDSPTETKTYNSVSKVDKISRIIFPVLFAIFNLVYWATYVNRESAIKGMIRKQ

[4] = biological target: T4, GABA-A receptor; alpha-2/beta-3/gamma-2 (Homo sapiens, UniProt P18507+P28472+P47869); experiment: Binding affinity to human gamma-amino butyric-acid A receptor alpha-2-beta-3-gamma-2, using a [3H]-Ro- 15-1788 radioligand; format: protein-complex assay; how it was run: as §1
T4 sequence (P18507 whole entry): T2 sequence (P18507 whole entry)
T4 sequence (P28472 whole entry): T2 sequence (P28472 whole entry)
T4 sequence (P47869 whole entry): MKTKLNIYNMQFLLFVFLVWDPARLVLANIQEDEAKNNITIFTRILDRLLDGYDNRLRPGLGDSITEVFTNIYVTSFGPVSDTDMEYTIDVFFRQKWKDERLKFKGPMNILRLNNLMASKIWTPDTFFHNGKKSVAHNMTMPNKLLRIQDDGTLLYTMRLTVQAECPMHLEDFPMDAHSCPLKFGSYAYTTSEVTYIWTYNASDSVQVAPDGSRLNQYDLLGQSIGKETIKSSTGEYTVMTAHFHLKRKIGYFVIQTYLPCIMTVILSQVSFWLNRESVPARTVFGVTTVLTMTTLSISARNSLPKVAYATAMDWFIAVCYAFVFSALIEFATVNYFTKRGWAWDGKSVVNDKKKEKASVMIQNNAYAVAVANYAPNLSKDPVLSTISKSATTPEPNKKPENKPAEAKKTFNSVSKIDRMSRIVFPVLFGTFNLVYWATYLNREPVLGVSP

[5] = biological target: T5, GABA-A receptor; alpha-1/beta-3/gamma-2 (Homo sapiens, UniProt P14867+P18507+P28472); experiment: Binding affinity to human gamma-aminobutyric-acid A receptor alpha-1-beta-3-gamma-2, determined using [3H]-Ro- 15-1788 radioligand; format: protein-complex assay; how it was run: as §1
T5 sequence (P14867 whole entry): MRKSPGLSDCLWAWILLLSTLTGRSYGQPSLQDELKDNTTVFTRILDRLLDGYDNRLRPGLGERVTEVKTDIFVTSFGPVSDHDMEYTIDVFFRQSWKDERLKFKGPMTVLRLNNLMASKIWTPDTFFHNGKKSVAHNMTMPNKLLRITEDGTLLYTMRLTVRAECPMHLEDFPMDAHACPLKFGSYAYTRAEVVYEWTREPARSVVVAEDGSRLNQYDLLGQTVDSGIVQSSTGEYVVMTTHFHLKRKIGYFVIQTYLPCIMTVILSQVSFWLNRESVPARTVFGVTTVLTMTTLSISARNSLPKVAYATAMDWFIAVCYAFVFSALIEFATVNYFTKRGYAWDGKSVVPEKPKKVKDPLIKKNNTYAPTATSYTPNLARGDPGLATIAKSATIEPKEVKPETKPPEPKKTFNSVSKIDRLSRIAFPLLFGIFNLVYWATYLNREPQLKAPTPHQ
T5 sequence (P18507 whole entry): T2 sequence (P18507 whole entry)
T5 sequence (P28472 whole entry): T2 sequence (P28472 whole entry)

[6] = biological target: GABA-A receptor; alpha-5/beta-3/gamma-2 (Homo sapiens) (UniProt P18507+P28472+P31644); experiment: Efficacy for GABA-A receptor alpha-5-beta-3-gamma-2 subunits expressed in Xenopus laevis oocytes by two-electrode voltage clamp recording; format: cell-based; settings: Oocyte
How it was run: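 Two-electrode voltage clamp on Xenopus laevis oocytes injected with human α5β3γ2 cDNA, recorded 2-4 days after injection. Expression checked with 3 mM GABA; oocytes with currents <0.3 μA rejected. A GABA EC20 was determined per oocyte. Compound applied at a single concentration near 100× Ki. Efficacy (%) = (current with compound/control EC20 current × 100) − 100.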

| SMILES | Selectivity [1] | pKi [2] | pKi [3] | pKi [4] | pKi [5] | Efficacy [6] |
| --- | --- | --- | --- | --- | --- | --- |
| CCCSc1sc(-c2cc[nH]n2)c2c1C(=O)CC(C)(C)C2 | 9 | 8.34 | 7.39 | 7.55 | 7.66 |  |
| CC1(C)CC(=O)c2c(Sc3cccs3)sc(-c3cc[nH]n3)c2C1 | 8 | 8.62 | 7.74 | 8.12 | 8.00 |  |
| CC1(C)CC(=O)c2csc(-c3cc[nH]n3)c2C1 |  | < 6.52 | < 6.52 | < 6.52 | < 6.52 |  |
| CSc1sc(-c2cccnc2)c2c1C(=O)CC(C)(C)C2 | 28 |  |  |  |  | -40 |
| CSc1sc(-c2nccs2)c2c1C(=O)CC(C)(C)C2 | 28 |  |  |  |  | -24 |
| CSc1sc(-c2ccncc2)c2c1C(=O)CC(C)(C)C2 | 19 |  |  |  |  | -20 |
| CNc1sc(-c2cc[nH]n2)c2c1C(=O)CC(C)(C)C2 | > 2 | 6.88 | < 6.52 | < 6.52 | < 6.52 |  |
| CCc1sc(-c2cc[nH]n2)c2c1C(=O)CC(C)(C)C2 | 22 | 7.96 | 6.62 | 6.79 | 6.68 |  |
| CCSc1sc(-c2cc[nH]n2)c2c1C(=O)CC(C)(C)C2 | 10 |  |  |  |  |  |
| CCCCSc1sc(-c2cc[nH]n2)c2c1C(=O)CC(C)(C)C2 | 10 | 7.74 | 6.74 | 6.74 | 7.24 |  |
| CSc1sc(-c2cc[nH]n2)c2c1C(=O)CC(C)(C)C2 | 13 |  |  |  |  | -3 |
| CSc1sc(-c2ccc[nH]2)c2c1C(=O)CC(C)(C)C2 | > 4 | 7.07 | < 6.52 | < 6.52 | < 6.52 |  |
| CC1(C)CC(=O)c2c(SCCCO)sc(-c3cc[nH]n3)c2C1 | 13 | 8.33 | 7.30 | 7.34 | 7.22 |  |
| CSc1sc(-c2ncn(C)n2)c2c1C(=O)CC(C)(C)C2 | 14 | 7.72 | 6.99 | 7.31 | 6.57 |  |
| CC1(C)CC(=O)c2c(NCCO)sc(-c3cc[nH]n3)c2C1 | > 4 | 7.11 | < 6.52 | < 6.52 | < 6.52 |  |
| CC1(C)CC(=O)c2c(SC(C)(C)C)sc(-c3cc[nH]n3)c2C1 | > 2 | 6.77 | < 6.52 | < 6.52 | < 6.52 |  |
| CC1(C)CC(=O)c2c(SCCO)sc(-c3cc[nH]n3)c2C1 | 11 |  |  |  |  |  |
| CSc1sc(-c2nc(C)no2)c2c1C(=O)CC(C)(C)C2 | > 8 | 7.43 | 6.73 | < 6.52 | < 6.52 |  |
| CSc1sc(-c2cncs2)c2c1C(=O)CC(C)(C)C2 | 12 | 7.82 | 6.80 | 6.79 | 6.76 |  |
| CC(C)Sc1sc(-c2cc[nH]n2)c2c1C(=O)CC(C)(C)C2 | 6 |  |  |  |  |  |
| COc1sc(-c2cc[nH]n2)c2c1C(=O)CC(C)(C)C2 | > 5 | 7.17 | < 6.52 | < 6.52 | < 6.52 |  |
| CSc1sc(-c2ccccc2)c2c1C(=O)CC(C)(C)C2 |  | < 6.52 | < 6.52 | < 6.52 | < 6.52 |  |
| CC(C)Oc1sc(-c2cc[nH]n2)c2c1C(=O)CC(C)(C)C2 | 18 | 7.82 | 7.16 | 6.74 | 6.92 |  |
